Results from ChEMBL document CHEMBL4706531, “Discovery of Novel c-Mesenchymal-Epithelia transition factor and histone deacetylase dual inhibitors” (Eur J Med Chem, 2020).

What was measured:
[1] = target: Histone deacetylase 1 (Homo sapiens, UniProt Q13547); assay: Inhibition of human C-terminal Flag tagged HDAC1 (1 to 482 residues) expressed in SF9 cells using Ac-peptide substrate preincubated for 15 mins followed by substrate addition and measured after 60 mins by microplate reader method
[2] = target: Hepatocyte growth factor receptor (Homo sapiens, UniProt P08581); assay: Inhibition of c-MET(unknown origin) using FAM labelled peptide substrate preincubated for 10 mins followed by substrate addition and measured by microplate reader method
[3] = test system: HCT-116; assay: cells; type: functional, cell-based; details: Homo sapiens, HCT-116, 72 h
[4] = test system: MCF7; assay: cells; type: functional, cell-based; details: Homo sapiens, MCF7, 72 h
[5] = test system: A549; assay: cells; type: functional, cell-based; details: Homo sapiens, A549, 72 h
[6] = test system: HCT-116; assay: Induction of apoptosis in human HCT-116 cells assessed as viable cells at 0.2 uM measured after 48 hrs by Annexin V/PI staining based Flowcytometry method (reference value: 95.33%); type: functional; details: read-out: Activity
Summary of the method: (§1)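 HCT-116 cells seeded at 10^5 cells/mL in 6-well plates. After 12 h, dosed at 0.2, 1.0 or 5.0 μM for 48 h, then washed three times in PBS. Stained with Annexin V-FITC/PI per kit and read by flow cytometry. Early apoptotic = Annexin V+/PI−, late = double positive. Mean ± S.D., n = 3.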

[7] = test system: HCT-116; assay: Induction of apoptosis in human HCT-116 cells assessed as early apoptotic cells at 0.2 uM measured after 48 hrs by Annexin V/PI staining based Flowcytometry method (reference value: 2.04%); type: functional; summary of the method: as §1
[8] = test system: HCT-116; assay: Induction of apoptosis in human HCT-116 cells assessed as late apoptotic cells at 0.2 uM measured after 48 hrs by Annexin V/PI staining based Flowcytometry method (reference value: 1.44%); type: functional; summary of the method: as §1
[9] = test system: HCT-116; assay: Induction of apoptosis in human HCT-116 cells assessed as necrotic cells at 0.2 uM measured after 48 hrs by Annexin V/PI staining based Flowcytometry method (reference value: 1.19%); type: functional; summary of the method: as §1
[10] = test system: HCT-116; assay: Induction of apoptosis in human HCT-116 cells assessed as viable cells at 1 uM measured after 48 hrs by Annexin V/PI staining based Flowcytometry method (reference value: 95.33%); type: functional; details: read-out: Activity; summary of the method: as §1
[11] = test system: HCT-116; assay: Induction of apoptosis in human HCT-116 cells assessed as early apoptotic cells at 1 uM measured after 48 hrs by Annexin V/PI staining based Flowcytometry method (reference value: 2.04%); type: functional; summary of the method: as §1
[12] = test system: HCT-116; assay: Induction of apoptosis in human HCT-116 cells assessed as late apoptotic cells at 1 uM measured after 48 hrs by Annexin V/PI staining based Flowcytometry method (reference value: 1.44%); type: functional; summary of the method: as §1
[13] = test system: HCT-116; assay: Induction of apoptosis in human HCT-116 cells assessed as necrotic cells at 1 uM measured after 48 hrs by Annexin V/PI staining based Flowcytometry method (reference value: 1.19%); type: functional; summary of the method: as §1
[14] = test system: HCT-116; assay: Induction of apoptosis in human HCT-116 cells assessed as viable cells at 5 uM measured after 48 hrs by Annexin V/PI staining based Flowcytometry method (reference value: 95.33%); type: functional; details: read-out: Activity; summary of the method: as §1
[15] = test system: HCT-116; assay: Induction of apoptosis in human HCT-116 cells assessed as early apoptotic cells at 5 uM measured after 48 hrs by Annexin V/PI staining based Flowcytometry method (reference value: 2.04%); type: functional; summary of the method: as §1
[16] = test system: HCT-116; assay: Induction of apoptosis in human HCT-116 cells assessed as late apoptotic cells at 5 uM measured after 48 hrs by Annexin V/PI staining based Flowcytometry method (reference value: 1.44%); type: functional; summary of the method: as §1
[17] = test system: HCT-116; assay: Induction of apoptosis in human HCT-116 cells assessed as necrotic cells at 5 uM measured after 48 hrs by Annexin V/PI staining based Flowcytometry method (reference value: 1.19%); type: functional; summary of the method: as §1
[18] = test system: HCT-116; assay: Cell cycle arrest in human HCT-116 cells assessed as accumulation of cells in G2/M phase at 0.2 uM measured after 48 hrs by PI staining based flowcytometry method (reference value: 11.74%); type: functional
[19] = test system: HCT-116; assay: Cell cycle arrest in human HCT-116 cells assessed as accumulation of cells in S phase at 0.2 uM measured after 48 hrs by PI staining based flowcytometry method (reference value: 30.63%); type: functional
[20] = test system: HCT-116; assay: Cell cycle arrest in human HCT-116 cells assessed as accumulation of cells in G1 phase at 0.2 uM measured after 48 hrs by PI staining based flowcytometry method (reference value: 57.63%); type: functional
[21] = test system: HCT-116; assay: Cell cycle arrest in human HCT-116 cells assessed as accumulation of cells in G2/M phase at 1 uM measured after 48 hrs by PI staining based flowcytometry method (reference value: 11.74%); type: functional
[22] = test system: HCT-116; assay: Cell cycle arrest in human HCT-116 cells assessed as accumulation of cells in S phase at 1 uM measured after 48 hrs by PI staining based flowcytometry method (reference value: 30.63%); type: functional
[23] = test system: HCT-116; assay: Cell cycle arrest in human HCT-116 cells assessed as accumulation of cells in G1 phase at 1 uM measured after 48 hrs by PI staining based flowcytometry method (reference value: 57.63%); type: functional
[24] = test system: HCT-116; assay: Cell cycle arrest in human HCT-116 cells assessed as accumulation of cells in G2/M phase at 5 uM measured after 48 hrs by PI staining based flowcytometry method (reference value: 11.74%); type: functional
[25] = test system: HCT-116; assay: Cell cycle arrest in human HCT-116 cells assessed as accumulation of cells in S phase at 5 uM measured after 48 hrs by PI staining based flowcytometry method (reference value: 30.63%); type: functional
[26] = test system: HCT-116; assay: Cell cycle arrest in human HCT-116 cells assessed as accumulation of cells in G1 phase at 5 uM measured after 48 hrs by PI staining based flowcytometry method (reference value: 57.63%); type: functional

Chain of Histone deacetylase 1 (Q13547 whole entry, the tested form may be a part): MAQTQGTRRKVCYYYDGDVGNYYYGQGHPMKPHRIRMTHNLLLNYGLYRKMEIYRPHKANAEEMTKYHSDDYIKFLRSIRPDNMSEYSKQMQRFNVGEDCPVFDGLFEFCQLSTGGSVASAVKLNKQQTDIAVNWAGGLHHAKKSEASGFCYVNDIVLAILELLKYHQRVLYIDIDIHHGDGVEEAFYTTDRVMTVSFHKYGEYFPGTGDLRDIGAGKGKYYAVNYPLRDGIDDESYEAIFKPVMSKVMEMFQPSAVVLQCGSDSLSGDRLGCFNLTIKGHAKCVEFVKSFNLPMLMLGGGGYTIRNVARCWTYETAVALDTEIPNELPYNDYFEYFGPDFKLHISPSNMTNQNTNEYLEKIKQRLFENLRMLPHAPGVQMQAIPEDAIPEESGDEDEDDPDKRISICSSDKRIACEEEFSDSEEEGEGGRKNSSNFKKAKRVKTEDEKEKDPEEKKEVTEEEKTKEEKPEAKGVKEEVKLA
Chain of Hepatocyte growth factor receptor (P08581 whole entry): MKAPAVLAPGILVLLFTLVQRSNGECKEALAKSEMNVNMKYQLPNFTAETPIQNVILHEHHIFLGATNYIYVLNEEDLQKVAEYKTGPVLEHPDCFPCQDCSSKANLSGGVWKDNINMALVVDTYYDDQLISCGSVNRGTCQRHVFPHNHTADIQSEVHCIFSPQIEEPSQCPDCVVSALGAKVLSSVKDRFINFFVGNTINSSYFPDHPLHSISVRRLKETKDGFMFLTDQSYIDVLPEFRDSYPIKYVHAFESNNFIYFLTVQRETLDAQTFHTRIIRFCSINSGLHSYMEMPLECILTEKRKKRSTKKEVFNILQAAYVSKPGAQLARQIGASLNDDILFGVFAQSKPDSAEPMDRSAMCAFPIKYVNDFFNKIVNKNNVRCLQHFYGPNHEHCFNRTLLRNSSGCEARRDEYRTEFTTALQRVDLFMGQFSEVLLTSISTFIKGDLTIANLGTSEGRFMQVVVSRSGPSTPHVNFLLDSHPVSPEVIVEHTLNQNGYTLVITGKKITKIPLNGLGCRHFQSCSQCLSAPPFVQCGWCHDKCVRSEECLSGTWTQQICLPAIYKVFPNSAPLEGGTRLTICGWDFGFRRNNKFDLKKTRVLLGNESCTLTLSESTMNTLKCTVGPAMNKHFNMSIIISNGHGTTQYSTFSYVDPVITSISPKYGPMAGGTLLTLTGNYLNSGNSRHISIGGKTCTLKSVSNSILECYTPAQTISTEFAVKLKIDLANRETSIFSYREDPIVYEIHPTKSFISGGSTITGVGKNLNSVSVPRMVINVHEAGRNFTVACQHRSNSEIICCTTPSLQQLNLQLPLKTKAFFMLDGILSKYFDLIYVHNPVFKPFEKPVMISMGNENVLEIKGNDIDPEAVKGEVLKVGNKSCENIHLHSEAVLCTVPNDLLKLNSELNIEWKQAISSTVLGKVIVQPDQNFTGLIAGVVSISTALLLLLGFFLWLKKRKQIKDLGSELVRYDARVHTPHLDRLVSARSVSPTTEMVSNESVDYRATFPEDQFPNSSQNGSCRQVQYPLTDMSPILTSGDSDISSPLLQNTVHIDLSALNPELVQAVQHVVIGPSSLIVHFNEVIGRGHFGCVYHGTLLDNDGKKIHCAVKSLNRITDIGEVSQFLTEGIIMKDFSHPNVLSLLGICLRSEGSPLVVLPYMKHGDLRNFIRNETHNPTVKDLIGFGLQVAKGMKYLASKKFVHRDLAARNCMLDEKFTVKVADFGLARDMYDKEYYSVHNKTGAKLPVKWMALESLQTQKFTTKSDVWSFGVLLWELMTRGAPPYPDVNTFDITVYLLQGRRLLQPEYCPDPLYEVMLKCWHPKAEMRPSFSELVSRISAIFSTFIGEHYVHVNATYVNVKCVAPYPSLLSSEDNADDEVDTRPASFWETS

COc1cc2c(Oc3ccc(NC(=O)c4nn(-c5ccccc5)ccc4=O)cc3)ccnc2cc1OCCCCCCC(=O)NO
IC50 [1]: 18.5 nM | IC50 [2]: 5.4 nM | IC50 [3]: 220 nM | IC50 [4]: 1590 nM | IC50 [5]: 220 nM | viability at 0.2 µM [6]: 94.9% | Activity [7]: 2.35% | Activity [8]: 1.84% | Activity [9]: 0.9% | viability at 1 µM [10]: 84.3% | Activity [11]: 8.44% | Activity [12]: 3.09% | Activity [13]: 4.12% | viability at 5 µM [14]: 75.6% | Activity [15]: 19.23% | Activity [16]: 2.25% | Activity [17]: 2.96% | Activity [18]: 14.59% | Activity [19]: 30.04% | Activity [20]: 55.37% | Activity [21]: 80.03% | Activity [22]: 15.1% | Activity [23]: 4.87% | Activity [24]: 81.22% | Activity [25]: 13.28% | Activity [26]: 5.5%
